A selection: hits, their analogues and other compounds. The true share with any hit is near 2.4%.
HTRA1 inh: inhibitors of human serine peptidase HTRA1; inhibition, % at 5.96 µM; Q92743; hit rate 0.5% among 340,000; recombinant HTRA1, FP-rhodamine activity-based probe, fluorescence polarization; in the data active = inhibition above about 36%;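 note: 0% = enzyme with DMSO and 100% = wells lacking enzyme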
PRMT1 FP inh: inhibitors of human PRMT1; inhibition, % at 2.79 µM; Q99873; recombinant PRMT1, activity-based probe fluorescence polarization; hit rate 1.3% among 370,000; AID 652257;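 active = inhibition above about 21% made by adding two undisclosed values, limit read from the data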
Target sequence (Q99873 whole entry, looked up): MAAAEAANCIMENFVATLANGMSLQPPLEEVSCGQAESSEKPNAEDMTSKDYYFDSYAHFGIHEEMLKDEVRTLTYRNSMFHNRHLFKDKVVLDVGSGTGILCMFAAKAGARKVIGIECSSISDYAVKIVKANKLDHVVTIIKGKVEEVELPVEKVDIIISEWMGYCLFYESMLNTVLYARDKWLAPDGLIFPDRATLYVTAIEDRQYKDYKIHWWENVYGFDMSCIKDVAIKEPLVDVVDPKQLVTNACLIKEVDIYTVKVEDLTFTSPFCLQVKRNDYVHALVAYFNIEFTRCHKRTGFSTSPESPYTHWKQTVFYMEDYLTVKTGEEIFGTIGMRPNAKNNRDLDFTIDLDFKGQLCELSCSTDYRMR
SIAE inh: human SIAE inhibition, primary screen; Q9HAT2; SIAE FP-Rh probe binding, fluorescence polarization; inhibition, % at 9.66 µM; hit rate 0.69% among 370,000; AID 1053197;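 active = inhibition above a cutoff: mean of compounds within the control limits plus 3 SD of those, cut at about 17% in these data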;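 note: 0% = plate median of compound wells and 100% = probe without SIAE protein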
JMJD2C inh: human JMJD2C demethylase inhibition; GST-JMJD2C(1-420) H3K9me3 demethylation, DELFIA europium; inhibition, % at 2.35 µM; Q9H3R0; hit rate 0.069% among 330,000; AID 2099;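 active = more than half of a compound's replicate wells show inhibition beyond 50%, single wells judged on their own value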;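 note: signal counts dimethyl H3K9 product captured on neutravidin plate; 0% = median of DMSO wells and 100% = 0.3 times that DMSO median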
mABHD4 FP: ABHD4 (mouse) inhibition, primary FP screen | Q8VD66 | purified mABHD4, FP-Rh probe fluorescence polarization | inhibition, % at 8.92 µM | hit rate 0.54% among 370,000 | AID 720543;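 active = inhibition exceeding the mean over every tested compound plus 3 SD, cut at about 30% in these data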;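 note: 0% = plate median of compound wells and 100% = S159A mutant with DMSO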
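assay system = mABHD4 protein | compound dosing = single nominal dose of 8.92 µM, 0.89% DMSO final | read-out basis = percent inhibition of probe binding, normalized to plate controls | schedule = Enzyme–compound pre-incubation 45 min, then probe 60 min, both 25 °C | detection = fluorescence polarization, excitation 525 nm, emission 598 nm, BODIPY TMR filters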
SIAE inh conf: confirmation of human SIAE inhibitors | SIAE FP-Rh activity-based probe, fluorescence polarization | shares compounds with SIAE inh | hit rate 13% among 2,300 | inhibition, % at 9.66 µM;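 active = mean inhibition of the replicates above the hit cutoff set in the primary screen, cut at about 17% in these data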;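 note: 0% = SIAE with DMSO and probe and 100% = probe without SIAE; inhibitors lower polarization as more probe stays unbound to SIAE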
* = called active by the depositor; . = no result shown.

SMILES	HTRA1 inh	PRMT1 FP inh	SIAE inh	JMJD2C inh	mABHD4 FP	SIAE inh conf
CN1/C(=C\C(=O)Nc2ccc(Br)cc2)C(C)(C)c2ccccc21	-5	-2	26*	-6	-3	6
CCN1C=C(Cc2ccccc2C)C2=C(C1)C(c1ccccc1C)C(C#N)=C(N)O2 (stereo unspecified)	-25	6	-9	11	-3	.
CCN1C[C@@H]2[C@@H]3C(=O)N(C)C(=O)[C@@H]3[C@](Cc3ccccc3)(C1=O)N2C(=O)c1ccc(C)cc1	0	1	-3	.	1	.
CC(C)C[C@H](NC(=O)c1ccccn1)C(=O)N1CCC[C@H]1C(=O)NCc1ccccc1	.	-4	-13	.	-14	.
c1ccc(N2CCN(Cc3ccnc4ccccc34)CC2)cc1	14	1	13	-9	4	.
Cc1cc(N2CCCC2)n2nc(C)nc2n1	2	-5	19*	2	-8	-3
COc1ccc(C2CC(c3ccccc3)=NN2c2ccc(/C=N/NC(=O)c3ccncc3)cc2)cc1 (stereo unspecified)	4	-1	17*	-12	11	7
CCOc1cc(/C=N/Nc2ccc(C(=O)O)cc2)ccc1OC(=O)c1ccccc1C	1	-3	26*	-14	0	31*
O=C(/C=C/c1ccc(Br)cc1)c1ccc(NC2=NCCCS2)cc1	-42	5	40*	7	-8	8
C#CC[N+](C)(C)CCCCCCCCCC	10	1	-2	-3	0	.
COc1ccc(C(C)(C)C)cc1NC(=O)Nc1ccc2c(c1)OCO2	4	2	21*	-1	-4	6
COc1ccc(CN2C(=O)CSCCC2(C)c2nnnn2-c2c(C)cccc2C)cc1 (stereo unspecified)	.	3	3	.	6	.
CC1=C2NC(N)=[N+](Cc3ccc4c(c3)OCO4)CC2n2c(=O)n(-c3ccccc3)c(=O)n2C1 (stereo unspecified)	.	0	4	.	7	.
c1ccc2[nH]c(CN3CCN(c4ncnc5c4oc4ccccc45)CC3)nc2c1	-6	0	20*	.	6	-5
COc1ccc(CN2C[C@]3(C=C4CCCCC4n4c(=O)n(-c5ccccc5)c(=O)n43)N(C(=O)OCc3ccccc3)C2=NC(=O)c2ccccc2)c(OC)c1 (stereo partly specified)	.	-2	0	.	-1	.
O=C(c1ccncc1)N1CCN(S(=O)(=O)c2ccccc2Br)CC1	4	3	18*	10	2	1
COC(=O)[C@]12C[C@H](CC(=O)N3CCOCC3)C(=O)N(Cc3ccco3)C1=C[C@H](C(C)C)O[C@@H]2C1CC1	.	-1	5	.	1	.
COc1ccc(CN=Cc2c(C(=O)O)[nH]c3ccccc23)cc1	7	3	-5	22	2	.
CCCn1cnnc1CNC(=O)[C@@H](Cc1ccccc1)NC(=O)[C@H]1O[C@@H](n2ccc(=O)[nH]c2=O)[C@H](O)[C@@H]1O	.	-2	30*	.	6	35*
Nc1sccc1C(=O)NCCN1CCOCC1	.	10	19*	.	11	2
CC(=O)Oc1ccc(N2C(=O)C3C(C2=O)C2(C)C=CC3(C)O2)cc1 (stereo unspecified)	.	.	.	-3	.	.
CCCCCC(=O)Nc1ccc2oc(-c3cncc(Br)c3)nc2c1	-5	1	36*	-3	-2	-5
COc1ccc(/C=C(\C#N)C(=O)NCCc2ccccc2)cc1OCc1ccccc1	-3	1	-25	-8	-6	.
CCOC(=O)[C@]12CCCCC/C=C\1N(Cc1ccc(OC)cc1)C(=O)[C@H]2CC(=O)NCCC(C)C	.	-4	2	.	-3	.
COc1cc2cc(C(=O)N/N=C/c3ccccc3Cl)[nH]c2cc1OC	10	-3	27*	1	16	5
SMILES	HTRA1 inh	PRMT1 FP inh	SIAE inh	JMJD2C inh	mABHD4 FP	SIAE inh conf
O=[N+]([O-])c1ccc(NC2CCCC2)cc1	-9	0	19*	6	4	1
Cc1cccc(-c2cccc3c4c([nH]c23)[C@@H]2C[C@H](N(C)C(=O)NC3CCCCC3)[C@H]([C@H](C)O)C(=O)N2CC4)c1	.	-3	-4	.	-4	.
c1cc(N2CCCCC2)nc(N2CCCCC2)n1	7	4	7	.	-10	.
COc1cc(/C=C2\SC(c3ccc(C)cc3)=NC2=O)cc(OC)c1OC	1	.	.	0	.	.
CC(C)C(=O)OCCCN1CCC2(CCC(c3ccccc3)CC2)C1=O (stereo unspecified)	.	-1	1	.	1	.
CCOC(=O)c1nn(-c2ccccc2)c(=O)c2c(N)scc12	2	17	1	-3	6	.
COC(=O)c1[nH]c2ccc(Cl)cc2c1NC(=O)CN1CCC(C(N)=O)CC1	.	-2	22*	-2	5	-5
O=C(CSc1nnc(SCc2cccc3ccccc23)s1)N/N=C/c1c[nH]c2ccccc12	-28	-2	30*	0	-8	0
Cc1nn(Cc2ccc(Cl)cc2Cl)c(C)c1NC(=O)C1C2CCC(O2)C1C(=O)O (stereo unspecified)	-5	2	20*	4	0	3
Cc1nc(C)c(-c2ccnc(/N=C/NO)n2)s1	1	3	-2	-3	-2	.
O=C(NC(=S)NCc1ccccc1)c1ccccc1F	-14	4	-12	2	-7	.
CCOC(=O)CCC(=O)N1CCOCCN(C(=O)CCC(=O)OCC)CCOCC1	0	0	19*	3	4	6
CC(C)=CCC[C@@]1(C(=O)O)[C@H]2CC=C(CO)[C@@H]1CC/C(C)=C/CC/C(C)=C/C2	.	2	-2	.	-12	.
CC(CNC(=O)CN1C(=O)NC2(CCOc3ccccc32)C1=O)c1ccccc1 (stereo unspecified)	-3	3	82*	-1	6	-2
CCOC(=O)c1c(C)oc2cc(Cl)c(O)c(CN(C)C)c12	3	8	-5	1	-4	.
Cc1ccc(OC[C@@H](O)CN2CCC(C(O)(c3ccccc3)c3ccccc3)CC2)cc1	.	1	3	.	1	.
Cc1ccc(NC(=Nc2ccc(Br)cc2)N2CCOCC2)cc1C	-3	-8	18*	-20	0	-2
Cn1cc(CC(=O)Nc2ccc(Nc3cccnc3)cc2)c2ccccc21	.	2	21*	.	8	23*
Cn1c(-c2sc(=S)n(-c3ccccc3)c2N)nc2ccccc21	9	2	0	-6	12	.
NC(=O)[C@@H]1CCCN1C(=O)[C@@H](Cc1ccccc1)NC(=O)[C@H]1O[C@@H](n2ccc(N)nc2=O)[C@H](O)[C@@H]1O	.	-2	0	.	-2	.
COc1ccc(NC(=O)Nc2cccs2)cn1	-1	7	18*	-1	10	5
C=CCNC(=O)C(=O)NCC1CCCN1S(=O)(=O)c1cccs1 (stereo unspecified)	-3	-1	20*	0	3	5
COc1cc(CNc2cccc3[nH]c(C(F)(F)F)nc23)cc(OC)c1	-10	3	18*	8	3	8
